# Where a chain is given by its changes, count along the chain named.
# What was measured:
# [1] = tested on: ACOX-1.1(H396G); assay: Enzyme-coupled kinetic assay, ACOX-1.1; type: biochemical, C. elegans; conditions: 10 μM FAD, various ATP
# Procedure, shortened: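 Coupled H2O2 assay on a plate reader using the mutant enzyme (250 nM final). […] Peroxide was coupled through 4-aminoantipyrine (0.82 mM final), phenol (10.6 mM final) and peroxidase, read at 500 nm. Substrate was 25 µM lauroyl-CoA in 50 mM Tris-HCl pH 7.5, 150 mM NaCl, 10 mM MgCl2. Initial rate was taken over a 30 s window at 25–26 °C.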
# [2] = molecular target: T1, ACOX-1.1(R343A) (Caenorhabditis elegans, UniProt O62140, R343A); assay: Enzyme-coupled kinetic assay, ACOX-1.1; type: biochemical, C. elegans; conditions: varying ATP
# T1 sequence (O62140 1-674 R343A): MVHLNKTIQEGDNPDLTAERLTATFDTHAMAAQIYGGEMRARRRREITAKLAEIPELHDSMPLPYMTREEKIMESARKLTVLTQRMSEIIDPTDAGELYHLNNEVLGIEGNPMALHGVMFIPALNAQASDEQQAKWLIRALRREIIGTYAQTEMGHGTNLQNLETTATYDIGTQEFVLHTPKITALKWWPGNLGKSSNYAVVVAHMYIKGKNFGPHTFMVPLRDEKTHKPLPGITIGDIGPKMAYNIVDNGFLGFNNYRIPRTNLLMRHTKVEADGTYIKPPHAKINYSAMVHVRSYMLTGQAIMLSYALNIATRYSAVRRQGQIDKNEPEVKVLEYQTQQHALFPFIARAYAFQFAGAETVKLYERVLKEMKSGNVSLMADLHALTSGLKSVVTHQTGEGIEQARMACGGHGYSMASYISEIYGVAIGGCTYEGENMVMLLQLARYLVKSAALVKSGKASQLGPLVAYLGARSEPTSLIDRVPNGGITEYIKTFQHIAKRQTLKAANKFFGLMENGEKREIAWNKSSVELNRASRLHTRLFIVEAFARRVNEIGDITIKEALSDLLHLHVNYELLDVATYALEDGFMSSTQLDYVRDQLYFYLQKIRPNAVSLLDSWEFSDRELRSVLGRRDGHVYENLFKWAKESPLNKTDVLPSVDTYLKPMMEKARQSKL
# [3] = molecular target: aspartate transcarbamoylase; conditions: read-out: KD of the high-affinity ATP site; ATP-activated aspartate transcarbamoylase; cited from earlier work
# [4] = molecular target: T2, ACOX-1.1 (Caenorhabditis elegans, UniProt O62140); assay: Analysis of enzyme activity; type: biochemical, C. elegans; conditions: 10 μM FAD, 350 μM ATP
# T2 sequence (O62140 1-674): T1 sequence (O62140 1-674 R343A) with A343R
# [5] = molecular target: T3, ACOX-1.1(K391N) (Caenorhabditis elegans, UniProt O62140, K391N); assay: Enzyme-coupled kinetic assay, ACOX-1.1; type: biochemical, C. elegans
# T3 sequence (O62140 1-674 K391N): T1 sequence (O62140 1-674 R343A) with A343R, K391N
# [6] = molecular target: T4, apo ACOX-1.1 (Caenorhabditis elegans, UniProt O62140); assay: FAD and ATP dissociation constants by fluorescence polarization; type: binding, C. elegans; conditions: KD of ACOX-1.1 for ATP, 4 μM apo ACOX-1.1, 100 nM FAD; 95% CI: 6.1–27.5 μM
# T4 sequence (O62140 1-674): T1 sequence (O62140 1-674 R343A) with A343R
structure (smiles),measurement,setting,value
Nc1ncnc2c1ncn2[C@@H]1O[C@H](COP(=O)(O)OP(=O)(O)OP(=O)(O)O)[C@@H](O)[C@H]1O [ATP],response of enzyme activity to ATP,[1],do not respond to ATP
same,influence of ATP on the activity of the enzyme,[2],no influence on the activity of the enzyme
same,Kd,[3],100 to 200 µM
same,effect on rate of product formation (HPLC),[4],increases the rate of product formation
same,response of enzyme activity to ATP,[5],did not respond to ATP
same,Kd,[6],20.7 µM
